Measured values published in ChEMBL document CHEMBL1146641, “Synthesis of 3-O-acyl/3-benzylidene/3-hydrazone/3-hydrazine/17-carboxyacryloyl ester derivatives of betulinic acid as anti-angiogenic agents” (Bioorg Med Chem Lett, 2004).
≈ marks a conversion by molar mass, not a printed value.

Columns and labels:
ECV-304 [1] = assay: Cytotoxic activity against ECV304 (human endothelial) cell line.; format: functional, cell-based
Outline: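 1.5 × 10⁴ cells exposed 72 h to compounds in DMSO (final DMSO <0.1%) at 0.5–4 µg/mL, in triplicate wells. Viability read by MTT. Experiment repeated three times; mean IC50 (half-maximal cytotoxicity) reported.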

[2] = Ratio of IC50 against DU145 prostate tumor cell line to IC50 of human endothelial ECV304 cell line; format: functional, ECV-304
Outline: (§1)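 Endothelial selectivity ratio = IC50 on the tumor line / IC50 on ECV304. […] Wells in triplicate, experiments in triplicate, mean IC50 used. Ratio <10 rated low, 10–20 moderate, >20 high.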

[3] = Ratio of IC50 against HT-29 colon tumor cell line to IC50 of human endothelial ECV304 cell line; format: functional; outline: as §1
[4] = Ratio of IC50 against L132 Lung tumor cell line to IC50 of human endothelial ECV304 cell line; format: functional; outline: as §1
ECV-304 [5] = assay: Ratio of IC50 against PA-1 ovary tumor cell line to IC50 of human endothelial ECV304 cell line; format: functional, Female gonad; outline: as §1
ECV-304 [6] = assay: Inhibition of tube-like structure formation in ECV304 (human endothelial) cell line.; format: functional

Row | SMILES | IC50 (ECV-304 [1]) | ECS ratio [2] | ECS ratio [3] | ECS ratio [4] | ECS ratio (ECV-304 [5]) | Inhibition (ECV-304 [6])
1 | CC(C)[C@@H]1CC[C@]2(C(=O)O)CC[C@]3(C)C(CCC4[C@@]5(C)CC[C@H](OC(=O)c6ccccc6C(F)(F)F)C(C)(C)C5CC[C@]43C)C12 (stereo not given in full) | 2.6 µg/mL (≈ 4.12 µM) | >1.5 | 3.84 | 1.5 | >1.53 | 
2 | C=CC(=O)OC(=O)[C@]12CC[C@@H](C(=C)C)C1C1CCC3[C@@]4(C)CC[C@H](O)C(C)(C)C4CC[C@@]3(C)[C@]1(C)CC2 (stereo not given in full) | 4 µg/mL (≈ 7.83 µM) | >2.5 | 2.5 | 0.43 | >1 | 
3 | CC(C)[C@@H]1CC[C@]2(C(=O)O)CC[C@]3(C)C(CCC4[C@@]5(C)CCC(=O)C(C)(C)C5CC[C@]43C)C12 (stereo not given in full) | < 4 µg/mL |  |  |  |  | 
4 | CC(C)[C@@H]1CC[C@]2(C(=O)O)CC[C@]3(C)C(CCC4[C@@]5(C)CC/C(=N\Nc6ccccc6)C(C)(C)C5CC[C@]43C)C12 (stereo not given in full) | < 4 µg/mL |  |  |  |  | 
5 | CC(C)[C@@H]1CC[C@]2(C(=O)O)CC[C@]3(C)C(CCC4[C@@]5(C)CCC(N)C(C)(C)C5CC[C@]43C)C12 (stereo not given in full) | < 4 µg/mL |  |  |  |  | 
6 | C=C(C)[C@@H]1CC[C@]2(C(=O)O)CC[C@]3(C)C(CCC4[C@@]5(C)CC[C@H](OC(=O)Cc6cc(OC)ccc6OC)C(C)(C)C5CC[C@]43C)C12 (stereo not given in full) | 1.8 µg/mL (≈ 2.84 µM) | 0.55 | >5.6 | 2.5 |  | 
7 | CC(C)[C@@H]1CC[C@]2(C(=O)O)CC[C@]3(C)C(CCC4[C@@]5(C)CCC(NNc6ccccc6)C(C)(C)C5CC[C@]43C)C12 (stereo not given in full) | 0.5 µg/mL (≈ 0.911 µM) | 19.8 | 3.5 | 1.6 | 7 | 
8 | CC(C)[C@@H]1CC[C@]2(C(=O)O)CC[C@]3(C)C(CCC4[C@@]5(C)CC/C(=N\O)C(C)(C)C5CC[C@]43C)C12 (stereo not given in full) | < 4 µg/mL |  |  |  |  | 
9 | CC(C)[C@@H]1CC[C@]2(C(=O)O)CC[C@]3(C)C(CCC4[C@@]5(C)CC[C@H](OC(=O)c6cc(F)cc(F)c6)C(C)(C)C5CC[C@]43C)C12 (stereo not given in full) | 0.7 µg/mL (≈ 1.17 µM) | 4.5 | >14.3 | 1.7 |  | 
10 | COc1ccc(NNC2CC[C@@]3(C)C(CC[C@]4(C)C3CCC3C5[C@H](C(C)C)CC[C@]5(C(=O)O)CC[C@]34C)C2(C)C)cc1 (stereo not given in full) | 0.4 µg/mL (≈ 0.691 µM) | 21.1 | 0.87 |  |  | 
11 | C=C(C)[C@@H]1CC[C@]2(C(=O)O)CC[C@]3(C)C(CCC4[C@@]5(C)CC[C@H](OC(=O)c6ccc(CCCCC)cc6)C(C)(C)C5CC[C@]43C)C12 (stereo not given in full) | 1.9 µg/mL (≈ 3.01 µM) | 1.05 | 1.84 | 3.1 | >2.1 | 
12 | C=C(C)[C@@H]1CC[C@]2(C(=O)O)CC[C@]3(C)C(CCC4[C@@]5(C)CC[C@H](OC(=O)c6cccc(C(F)(F)F)c6)C(C)(C)C5CC[C@]43C)C12 (stereo not given in full) | 0.9 µg/mL (≈ 1.43 µM) | >11.1 | >11.1 | 3 | >4.4 | 
13 | C=C(C)[C@@H]1CC[C@]2(C(=O)O)CC[C@]3(C)C(CCC4[C@@]5(C)CC[C@H](OC(=O)c6ccc(CCCCCCC)cc6)C(C)(C)C5CC[C@]43C)C12 (stereo not given in full) | 1.7 µg/mL (≈ 2.58 µM) | >5.8 | >5.89 | 4.1 | >2.3 | 
14 | COc1ccc(N/N=C2\CC[C@@]3(C)C(CC[C@]4(C)C3CCC3C5[C@H](C(C)C)CC[C@]5(C(=O)O)CC[C@]34C)C2(C)C)cc1 (stereo not given in full) | < 4 µg/mL |  |  |  |  | 
15 | CC(C)[C@@H]1CC[C@]2(C(=O)O)CC[C@]3(C)C(CCC4[C@@]5(C)CC[C@H](OC(=O)c6ccc(F)cc6F)C(C)(C)C5CC[C@]43C)C12 (stereo not given in full) | 0.7 µg/mL (≈ 1.17 µM) | 3.5 | 2.4 | 1.5 | 2.3 | 20%
16 | CC(C)[C@@H]1CC[C@]2(C(=O)O)CC[C@]3(C)C(CCC4[C@@]5(C)CCC(/N=C/c6ccc(F)cc6F)C(C)(C)C5CC[C@]43C)C12 (stereo not given in full) | 2.4 µg/mL (≈ 4.12 µM) | 1.04 | 2.04 | 1.4 | 0.54 | 48%
17 | CC(C)[C@@H]1CC[C@]2(C(=O)O)CC[C@]3(C)C(CCC4[C@@]5(C)CCC(/N=C/c6ccc(F)c(F)c6)C(C)(C)C5CC[C@]43C)C12 (stereo not given in full) | 0.35 µg/mL (≈ 0.602 µM) | 6.2 | 11.4 | 7.1 | 3.7 | 32%
18 | C=C(C)[C@@H]1CC[C@]2(C(=O)O)CC[C@]3(C)C(CCC4[C@@]5(C)CC/C(=N\Nc6ccccc6)C(C)(C)C5CC[C@]43C)C12 (stereo not given in full) | 2.4 µg/mL (≈ 4.41 µM) | 2.7 | 4.2 | 1.9 | 2.08 | 
19 | C=CC(=O)OC(=O)[C@]12CC[C@@H](C(C)C)C1C1CCC3[C@@]4(C)CC[C@H](O)C(C)(C)C4CC[C@@]3(C)[C@]1(C)CC2 (stereo not given in full) | 2 µg/mL (≈ 3.9 µM) | >2 | 5 | 2 | 0.75 | 
20 | C=C(C)[C@@H]1CC[C@]2(C(=O)O)CC[C@]3(C)[C@H](CC[C@@H]4[C@@]5(C)CC[C@H](O)C(C)(C)[C@@H]5CC[C@]43C)[C@@H]12 [BETULINIC ACID] | 1.2 µg/mL (≈ 2.63 µM) | 2.2 |  | 1 | 3.2 | 
21 | C=C(C)[C@@H]1CC[C@]2(C(=O)O)CC[C@]3(C)[C@H](CC[C@@H]4[C@@]5(C)CCC(=O)C(C)(C)[C@@H]5CC[C@]43C)[C@@H]12 [BETUNOLIC ACID] | < 4 µg/mL |  |  |  |  | 
22 | CC(C)[C@@H]1CC[C@]2(C(=O)O)CC[C@]3(C)C(CCC4[C@@]5(C)CC[C@H](O)C(C)(C)C5CC[C@]43C)C12 (stereo not given in full) [DIHYDROBETULINIC ACID] | < 4 µg/mL |  |  |  |  | 
